Assays:
[1] = biological target: 5-hydroxytryptamine receptor 2B (Homo sapiens, UniProt P41595); assay: Displacement of [3H]-LSD from human recombinant 5-HT2B receptor stably expressed in HEK cells after 90 mins by microbeta scintillation counting method
Outline: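 Radioligand binding run by the NIMH Psychoactive Drug Screening Program. Otherwise Ki comes from sigmoidal curve fits of triplicate measurements in a single experiment, or is averaged over repeated experiments each run in triplicate.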

[2] = biological target: Sigma non-opioid intracellular receptor 1 (Homo sapiens, UniProt Q99720); assay: Displacement of [3H]-Pentazocine from human recombinant sigma1 receptor expressed in HEKT cells after 90 mins by microbeta scintillation counting method
Sequence of Sigma non-opioid intracellular receptor 1 (Q99720 whole entry): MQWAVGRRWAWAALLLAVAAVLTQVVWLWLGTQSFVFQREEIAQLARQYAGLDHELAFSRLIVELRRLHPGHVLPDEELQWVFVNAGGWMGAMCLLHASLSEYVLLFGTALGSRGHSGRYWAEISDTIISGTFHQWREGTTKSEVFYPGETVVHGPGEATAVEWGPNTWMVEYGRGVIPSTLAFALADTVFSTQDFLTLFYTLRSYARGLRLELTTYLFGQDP

Sequence of 5-hydroxytryptamine receptor 2B (P41595 whole entry): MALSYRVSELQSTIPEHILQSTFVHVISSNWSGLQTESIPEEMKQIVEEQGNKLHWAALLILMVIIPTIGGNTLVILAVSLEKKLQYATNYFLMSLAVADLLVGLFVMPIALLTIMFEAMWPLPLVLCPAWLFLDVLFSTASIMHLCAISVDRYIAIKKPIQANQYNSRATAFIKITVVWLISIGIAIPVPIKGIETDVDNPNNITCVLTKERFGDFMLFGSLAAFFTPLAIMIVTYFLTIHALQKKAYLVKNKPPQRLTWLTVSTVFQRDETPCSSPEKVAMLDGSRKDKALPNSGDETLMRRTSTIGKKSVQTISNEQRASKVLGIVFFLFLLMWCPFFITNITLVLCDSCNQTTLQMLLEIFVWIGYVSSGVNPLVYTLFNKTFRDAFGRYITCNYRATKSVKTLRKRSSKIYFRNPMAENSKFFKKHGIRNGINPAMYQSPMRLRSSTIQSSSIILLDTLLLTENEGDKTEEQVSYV

Ki [2] [nM] | SMILES | Ki [1] [nM]
 | CC[C@H]1c2ccc3ccccc3c2OC[C@@]1(C)N | 2.51
12.6 | CC[C@H]1c2cc(-c3ccccc3)ccc2OC[C@@]1(C)N | 

— BindingDB's records for doi:10.1021/acsmedchemlett.9b00225 (University of Minnesota Twin Cities, 2019)
